RAD54 inh: inhibitors of human RAD54 branch migration, primary screen, biochemical, fluorescence, single point; DNA repair and recombination protein RAD54-like (Homo sapiens), Q92698; RAD54 Holliday junction branch migration, FAM/BHQ fluorescence; inhibition, % at 10.4 µM; 0.14% of 360,000 active;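 active = mean normalized replicate activity at least 40 and at least half of replicates scoring 40 or more; inconclusive = only one of the two criteria met; inactive = mean below 40 and under half of replicates reaching 40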;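 also: 0% = median of neutral control wells and 100% = median of positive control wells; inhibitors cause a drop in the FAM fluorescence signal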
AF4-AF9 inh: inhibitors of AF4 peptide binding to AF9, primary screen, biochemical, AlphaScreen, biotin-AF4 peptide, FLAG-AF9, single point. Protein AF-9 (Homo sapiens), P42568. inhibition, % at 10 µM. 0.47% of 350,000 active;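 active = every replicate reaching a set inhibition limit, whatever the replicate mean, cut at about 25% in these data; inconclusive = mean inhibition reaches that limit but some replicates miss it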;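 also: 0% = plate neutral control median and 100% = total signal loss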
Target sequence (P42568 whole entry, looked up): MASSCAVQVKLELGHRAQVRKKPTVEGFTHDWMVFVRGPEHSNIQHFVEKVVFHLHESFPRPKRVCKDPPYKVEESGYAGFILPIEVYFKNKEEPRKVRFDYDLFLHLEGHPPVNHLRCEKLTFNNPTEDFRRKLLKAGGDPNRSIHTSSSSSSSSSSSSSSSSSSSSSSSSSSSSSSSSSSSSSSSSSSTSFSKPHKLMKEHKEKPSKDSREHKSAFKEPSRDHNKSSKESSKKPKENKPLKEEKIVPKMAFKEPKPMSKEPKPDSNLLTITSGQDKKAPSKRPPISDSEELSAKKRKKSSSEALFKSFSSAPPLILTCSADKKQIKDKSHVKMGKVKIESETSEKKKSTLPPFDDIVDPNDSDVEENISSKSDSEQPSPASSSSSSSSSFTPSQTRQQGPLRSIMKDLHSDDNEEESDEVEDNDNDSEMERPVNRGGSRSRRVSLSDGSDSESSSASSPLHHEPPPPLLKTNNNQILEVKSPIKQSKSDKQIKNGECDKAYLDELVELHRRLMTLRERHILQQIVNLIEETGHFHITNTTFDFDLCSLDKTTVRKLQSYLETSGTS
E-sel inducer: E-selectin induction in HUVECs, primary screen, imaging, HUVEC, immunofluorescence imaging, single point | 0.37% of 260,000 active | normalized: neutral wells 0, TNF-alpha wells 100 | P16581 | AID 686992, 2013 | activation, % at 7.58 µM;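 active = mean E-selectin-positive cell signal at least 10% of the positive control, reached in at least 60% of replicates, without over 20% cell loss; inconclusive = no rule given, readout overlaps actives, possibly toxicity-flagged; inactive = the rest, including those meeting only one limit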
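Assay system: HUVEC primary endothelial cells. Input: 3,000 HUVEC seeded per well. Doses: one compound dose added by pin transfer. Read-out basis: % PE-positive cells. Benchmarks: TNF-alpha high, DMSO low. Detection: immunofluorescence imaging. Buffer or medium: EGM-2, gelatin.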
GSIS activator: GLuc luminescence reporter in INS-1E cells, primary screen for activators of glucose-dependent secretion of insulin; INS-1E GLuc reporter insulin secretion, 2-3 h; activation, % at 16.6 µM; 0.61% of 370,000 active; AID 743287, 2014;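 active = lowest replicate activation of at least 40%, so every replicate reaches that level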;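 also: 0% = median of neutral control wells and 100% = median of IBMX positive control wells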
RAD52 anneal inh: RAD52 DNA annealing inhibitors, primary screen, biochemical, FRET, single point, set 2. inhibition, % at 18.7 µM. AID 651710, 2012. 0.46% of 360,000 active. DNA repair protein RAD52 homolog (Homo sapiens), P43351. recombinant RAD52 DNA annealing, FRET fluorescence;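 active = every replicate showing at least 50% inhibition; inconclusive = mean inhibition at least 50% but not in every replicate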
rRNA inh HTS: reduced GFP signal of wild-type E. coli, primary screen, bacterial rRNA inhibitor project, GFP/RFP fluorescence, OD600, single point | GFP signal change (wild-type ribosome), % (concentration not given with the values) | E. coli WT GFP vs humanized-ribosome RFP mutants, 24 h; active compounds read low; DMSO median 0, no signal -100 | 1.6% of 350,000 active;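 active = significant combined selectivity score with lowered wild-type GFP, culture density cut under 30%, mutant RFP and density less affected; inactive = any of these conditions unmet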
* = called active by the depositor; i = inactive; ? = inconclusive; / = not tested or not shown; ! = not confirmed by another sample. An excerpt weighted towards active compounds, which were near 2.6% of everything screened.

SMILES | RAD54 inh | AF4-AF9 inh | E-sel inducer | GSIS activator | RAD52 anneal inh | rRNA inh HTS
O=C(NN=Cc1cc(Cl)ccc1[N+](=O)[O-])c1ccco1 | / | -0.6 | -0.1 | / | -18.6 | -19.4*
C[C@H]1CN([C@@H](C)CO)C(=O)c2cc(C3=CCCCC3)cnc2O[C@H]1CN(C)C(=O)c1cccnc1 | 0.9 | -1.8 | -0.3 | 1.7 | 1.7 | 7.0
Cc1nn(-c2ccccc2)c(Cl)c1/C=C1\SC(=S)N(CCCCCC(=O)O)C1=O | / | -32.2 | / | 3.2 | -11.3 | -31.5*
OC1CCN(C(=S)NCCc2ccccc2)CC1 | -3.8 | / | / | / | / | /
Cc1nn(-c2ccccc2)c(C)c1NC(=O)COc1ccc2ccccc2c1 | 3.1 | -33.0 | / | 1.3 | -3.1 | -19.6*
CN1C(=O)c2cc(NC(=O)c3ccccc3)ccc2OC[C@@H]2O[C@H](CC(=O)O)CC[C@@H]21 | 0.5 | -0.1 | -0.1 | -1.4 | 1.2 | -1.1
CC1CCC(NC(=O)C2COc3ccccc3O2)CC1 (centres undefined) | / | -0.4 | -0.2 | 57.0* | -15.1 | 3.9
COC(=O)C[C@H]1CC[C@@H]2[C@H](COc3ccc(NS(=O)(=O)c4ccc(F)cc4)cc3C(=O)N2C)O1 | 0.1 | -5.9 | 0.1 | -5.0 | 12.3 | -6.5
O=C(Nc1ccccc1)c1ccccc1NC(=O)c1ccccc1[N+](=O)[O-] | -13.0 | 3.5 | 0.1 | 14.4 | -22.9 | -19.5
CCOC(=O)c1ccccc1-n1c(C)cc(C2N=C(N)Nc3nc4ccccc4n32)c1C (centres undefined) | -1.0 | 25.5* | / | 2.0 | 0.0 | -17.5
CC(C)(C)C1CCC(C(=O)Nc2ccc(N3CCOCC3)cc2N2CCOCC2)CC1 (centres undefined) | -9.9 | 11.2 | / | -42.5 | -5.2 | -20.4*
O=C(Cc1ccccn1)N[C@@H]1CC[C@@H](CCn2cc(-c3ccc(F)cc3)nn2)O[C@@H]1CO | / | -3.1 | 0.0 | 0.0 | -10.2 | -0.8
Cn1c(C(=O)NCCN2CCOCC2)cc2c(=O)n(C)c3ccccc3c21 | 34.3 | 0.1 | / | -5.4 | 3.1 | -6.9
Cc1cc2c(sc3c(C)ccc(C)c32)c(C)n1 | 9.4 | 4.5 | 1.4 | / | 18.5 | -34.8*
COc1ccccc1-c1ccc(SCc2ccccc2F)nn1 | / | 0.8 | 0.5 | -2.8 | -17.2 | -35.7*
C/C(=N\NC(=O)C1CC1)c1ccc(Cl)cc1 | / | -2.5 | 120.6* | 1.5 | -6.8 | 9.0
CN(C)CCCN1C(=O)c2oc3ccc(Cl)cc3c(=O)c2C1c1cccnc1 (centres undefined) | -11.1 | -7.2 | 1.4 | 4.0 | -20.2 | 6.0
Cc1ncc(N=Nc2ccc(F)cc2)c(-c2ccc(Cl)cc2)n1 | -4.4 | / | / | 59.4* | / | /
CCOc1ccc(NC(=O)COC(=O)Cn2cnnn2)cc1OCC | 7.2 | 3.4 | / | 43.8* | -4.8 | 11.3
Cc1noc(C)c1NC(=O)Nc1ccc2c(c1)CC(=O)N([C@@H](C)CO)C[C@H](C)[C@H](CN(C)Cc1ccc(Oc3ccccc3)cc1)O2 | 15.0 | / | 398.7* | -33.3 | / | -9.6
O=[N+]([O-])c1ccc(N2CCN(CCOc3nonc3-c3ccccc3)CC2)c(Cl)c1 | -4.3 | -6.4 | / | -5.4 | -11.1 | 17.9
O=C(NNC(=O)C12CC3CC(CC(C3)C1)C2)c1ccccn1 | -0.1 | -2.0 | 0.2 | 13.6 | -11.6 | -43.3*
COc1ccc(S(=O)(=O)Nc2ccc3c(c2)C(=O)N([C@H](C)CO)C[C@H](C)[C@H](CN(C)S(=O)(=O)c2c(C)noc2C)OCCCC[C@H](C)O3)cc1 | 4.8 | 0.7 | / | -3.5 | -31.2 | 3.0
O=C(NC(c1ccc(-c2ccccc2)cc1)c1cnccn1)C1CCN(Cc2ccc(Cl)c(Cl)c2)CC1 (centres undefined) | -11.4 | 0.7 | 0.1 | / | -9.5 | -0.5
CC[N+](CC)(CC#Cc1ccccc1)CC#Cc1ccccc1 | / | 1.5 | 1.3 | -26.8 | -1.6 | -44.6*
SMILES | RAD54 inh | AF4-AF9 inh | E-sel inducer | GSIS activator | RAD52 anneal inh | rRNA inh HTS
CCCNC(=O)C[C@@H]1C[C@@H]2c3cc(NC(=O)Nc4ccc(OC)cc4)ccc3O[C@@H]2[C@@H](CO)O1 | 2.1 | 0.8 | 0.0 | 3.0 | 9.8 | -4.0
C[C@@H]1CN([C@@H](C)CO)C(=O)Cc2cc(NC(=O)Nc3cccc4ccccc34)ccc2O[C@H]1CN(C)Cc1ccc2c(c1)OCO2 | 25.5 | 5.2 | / | -14.7 | 53.7* | 4.6
Cc1c(/C=N/Nc2nc3ccccc3[nH]2)c2ccccc2n1C | -5.4 | 25.0* | / | / | -12.1 | -45.5
COc1ccc2[nH]c(=O)c(CN(C(C)=O)c3cc(C)ccc3C)cc2c1 | 6.9 | -4.0 | 0.4 | 34.4 | -0.2 | 5.1
Cc1cccc(Nc2ncnc3onc(-c4cccc(Cl)c4)c23)c1 | 4.5 | -1.3 | -0.2 | 1.8 | -14.1 | -17.8
CN(C)CC#Cc1ccc([C@H]2[C@H](CO)N3CCCCN(C(=O)CN(C)C)C[C@@H]23)cc1 | -17.5 | 4.9 | -0.1 | 7.7 | 74.2* | 4.5
Cc1cccc(-n2c(C)c(C)c3c(N)ncnc32)c1 | -9.4 | 9.8 | / | 49.4* | -8.0 | -2.0
Cc1ccc(-c2ccc3c(c2)O[C@@H](CN(C)C(=O)CC2CC2)[C@H](C)CN([C@@H](C)CO)S3(=O)=O)cc1 | -1.7 | 0.5 | -2.2 | -27.0 | 4.9 | -20.4
O=C(Nc1nnc(S(=O)(=O)Cc2ccc(F)cc2)s1)c1ccccc1F | 1.0 | -2.4 | -0.1 | -50.5 | -6.8 | -40.0*
COc1ccc(-c2c(C)nn3c(-c4ccccc4)cc(C)nc23)cc1 | -9.9 | 26.6* | 0.0 | 0.9 | -15.4 | -4.2
C[C@H]1CN(C)C(=O)c2cccc(NS(C)(=O)=O)c2O[C@H]1CN(C)C | / | / | / | 17.8 | / | -0.1
C#CC[N+](CC)(CC)CC#Cc1ccccc1 | 7.5 | -5.7 | 0.0 | 16.5 | -7.3 | 16.1
CCOc1ccc(-c2c[n+]3c(n2-c2ccccc2)CCCCC3)cc1 | / | -2.9 | -0.1 | -40.6 | -5.6 | -38.6*
COc1cccc(NC(=O)CN(C)C(=O)CCCc2c[nH]c3ccccc23)c1 | 0.1 | 4.0 | -0.1 | -13.2 | -12.6 | -12.7
CCCNC(=O)N1C[C@@H](C)[C@@H](OC)CN(C)C(=O)c2cc(NC(=O)C3CCC3)ccc2OC[C@H]1C | / | / | 0.2 | 11.5 | / | 1.6
Cc1ccc2ccccc2c1CSc1nc(N)nc2c1ncn2CC(C)C | / | -6.2 | -0.3 | -45.6 | -5.9 | -29.8*
